From ChEMBL document CHEMBL1146196, “Bactericidal activity and resistance development profiling of dalbavancin” (2007)
Values after ≈ are worked out from the molar mass of the structure shown. Active and inactive are the calls of the source. No cut-off for these calls is given here.

Legend:
Staphylococcus aureus [1] = experiment: Antimicrobial activity against methicillin-susceptible Staphylococcus aureus FB892379 by broth microdilution method; assay type: functional
Summary of the method: (§1)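 Clinical staphylococcal isolates from US hospitals with known resistance phenotypes.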

Staphylococcus aureus [2] = experiment: Bacterial killing activity of methicillin-susceptible Staphylococcus aureus at 8 to 32 ug/ml; assay type: functional
[3] = system: Staphylococcus epidermidis; experiment: Antimicrobial activity against methicillin-resistant Staphylococcus epidermidis FB896283 by broth microdilution method; assay type: functional; summary of the method: as §1
Streptococcus pyogenes [4] = experiment: Antimicrobial activity against erythromycin-resistant Streptococcus pyogenes FB764371 by broth microdilution method; assay type: functional
Summary of the method: (§2)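 Clinical US hospital isolates. The medium was supplemented with 2 to 5% lysed horse blood.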

Enterococcus faecalis [5] = experiment: Antimicrobial activity against vancomycin-susceptible Enterococcus faecalis FB766782; assay type: functional
Enterococcus faecium [6] = experiment: Antimicrobial activity against vancomycin-susceptible Enterococcus faecium FB767191
Streptococcus pyogenes [7] = experiment: Antimicrobial activity against erythromycin-susceptible Streptococcus pyogenes FB1041626 by broth microdilution method; assay type: functional; summary of the method: as §2
Enterococcus faecalis [8] = experiment: Antimicrobial activity against vancomycin-susceptible Enterococcus faecalis FB766323; assay type: functional
[9] = system: Staphylococcus epidermidis; experiment: Antimicrobial activity against methicillin-resistant Staphylococcus epidermidis FB750345 by broth microdilution method; assay type: functional; summary of the method: as §1
Streptococcus pyogenes [10] = experiment: Bactericidal activity against Streptococcus pyogenes; assay type: functional
Staphylococcus aureus [11] = experiment: Bacterial killing activity of vancomycin-intermediate Staphylococcus aureus at 8 to 32 ug/ml; assay type: functional
[12] = system: Staphylococcus haemolyticus; experiment: Antimicrobial activity against Staphylococcus haemolyticus FB954177 by broth microdilution method; assay type: functional
[13] = system: Staphylococcus epidermidis; experiment: Antimicrobial activity against methicillin-resistant Staphylococcus epidermidis FB758988 by broth microdilution method; assay type: functional; summary of the method: as §1
[14] = system: Staphylococcus haemolyticus; experiment: Antimicrobial activity against Staphylococcus haemolyticus FB953975 by broth microdilution method; assay type: functional
Staphylococcus aureus [15] = experiment: Bacterial killing activity of methicillin-resistant Staphylococcus aureus at 8 to 32 ug/ml; assay type: functional
Staphylococcus aureus [16] = experiment: Antimicrobial activity against methicillin-resistant Staphylococcus aureus FB1051634 by broth microdilution method; assay type: functional; summary of the method: as §1
Enterococcus faecium [17] = experiment: Antimicrobial activity against vancomycin-susceptible Enterococcus faecium FB769334
Streptococcus pyogenes [18] = experiment: Antimicrobial activity against erythromycin-susceptible Streptococcus pyogenes FB1041775 by broth microdilution method; assay type: functional
Staphylococcus aureus [19] = experiment: Antimicrobial activity against vancomycin-intermediate Staphylococcus aureus FB988644; assay type: functional
Staphylococcus aureus [20] = experiment: Antimicrobial activity against methicillin-resistant Staphylococcus aureus FB1065524 by broth microdilution method; assay type: functional; summary of the method: as §1
Staphylococcus aureus [21] = experiment: Antimicrobial activity against methicillin-susceptible Staphylococcus aureus FB1050986 by broth microdilution method; assay type: functional; summary of the method: as §1
Staphylococcus aureus [22] = experiment: Bacterial killing activity of methicillin-susceptible Staphylococcus aureus at 0.25 ug/ml; assay type: functional, organism-based
Summary of the method: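 Time-kill per CLSI; inoculum approximately 10^7 CFU/ml; dalbavancin at 0.25, 1, 4 and 16 µg/ml; viable counts after 24 h exposure, expressed as log10 reduction.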

Staphylococcus aureus [23] = experiment: Bacterial killing activity of methicillin-resistant Staphylococcus aureus at 0.25 ug/ml; assay type: functional, organism-based
Summary of the method: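 Time-kill per CLSI with a starting inoculum of approximately 10^7 CFU/ml. Dalbavancin was tested at 0.25, 1, 4 and 16 µg/ml, chosen to reflect free plasma levels plus a lower level. Viable counts were taken over 24 h and reported as log10 decrease.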

Streptococcus pyogenes [24] = experiment: Bacterial killing activity of Streptococcus pyogenes at 0.25 ug/ml; assay type: functional
Summary of the method: (§3)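 CLSI time-kill in medium with 2 to 5% lysed horse blood; starting inoculum approximately 10^7 CFU/ml; dalbavancin at 0.25, 1, 4 and 16 µg/ml; viable counts followed to 24 h, killing expressed as log10 decrease.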

Streptococcus pyogenes [25] = experiment: Bacterial killing activity of Streptococcus pyogenes at >=1 ug/ml; assay type: functional; summary of the method: as §3

SMILES	MBC (Staphylococcus aureus [1])	MBC [3]	MBC (Streptococcus pyogenes [4])	MBC (Enterococcus faecalis [5])	MBC (Enterococcus faecium [6])	MBC (Streptococcus pyogenes [7])	MBC (Enterococcus faecalis [8])	MBC [9]	MBC [12]	MIC [12]	MBC [13]	MBC [14]	MIC [14]	MBC (Staphylococcus aureus [16])	MBC (Enterococcus faecium [17])	MBC (Streptococcus pyogenes [18])	MBC (Staphylococcus aureus [19])	MBC (Staphylococcus aureus [20])	MBC (Staphylococcus aureus [21])	also measured
CN[C@H](CC(C)C)C(=O)N[C@H]1C(=O)N[C@@H](CC(N)=O)C(=O)N[C@H]2C(=O)N[C@H]3C(=O)N[C@H](C(=O)N[C@H](C(=O)O)c4cc(O)cc(O)c4-c4cc3ccc4O)[C@H](O)c3ccc(c(Cl)c3)Oc3cc2cc(c3O[C@@H]2O[C@H](CO)[C@@H](O)[C@H](O)[C@H]2O[C@H]2C[C@](C)(N)[C@H](O)[C@H](C)O2)Oc2ccc(cc2Cl)[C@H]1O [VANCOMYCIN]	1 µg/mL (≈ 0.69 µM)	2 µg/mL (≈ 1.38 µM)	0.5 µg/mL (≈ 0.345 µM)	> 32 µg/mL	> 32 µg/mL	0.5 µg/mL (≈ 0.345 µM)	> 32 µg/mL	2 µg/mL (≈ 1.38 µM)	> 32 µg/mL	1 µg/mL (≈ 0.69 µM)	2 µg/mL (≈ 1.38 µM)	4 µg/mL (≈ 2.76 µM)	4 µg/mL (≈ 2.76 µM)	1 µg/mL (≈ 0.69 µM)	16 µg/mL (≈ 11 µM)	> 2 µg/mL	8 µg/mL (≈ 5.52 µM)	1 µg/mL (≈ 0.69 µM)	2 µg/mL (≈ 1.38 µM)	Log10 cfu (Staphylococcus aureus [2]): >=3; Log10 cfu (Streptococcus pyogenes [10]): <2; Log10 cfu (Staphylococcus aureus [11]): >=3; Log10 cfu (Staphylococcus aureus [15]): >=3
CN[C@H]1C(=O)N[C@@H]2Cc3ccc(cc3)Oc3cc4cc(c3O[C@@H]3O[C@H](C(=O)O)[C@@H](O)[C@H](O)[C@H]3NC(=O)CCCCCCCCC(C)C)Oc3ccc(cc3Cl)[C@@H](O)[C@@H]3NC(=O)[C@H](NC(=O)[C@@H]4NC(=O)[C@@H](NC2=O)c2cc(cc(O)c2Cl)Oc2cc1ccc2O)c1ccc(O)c(c1)-c1c(O[C@H]2O[C@H](CO)[C@@H](O)[C@H](O)[C@@H]2O)cc(O)cc1[C@@H](C(=O)NCCCN(C)C)NC3=O [DALBAVANCIN]	0.06 µg/mL (≈ 0.033 µM)	0.03 µg/mL (≈ 0.0165 µM)	0.008 µg/mL (≈ 0.0044 µM)	4 µg/mL (≈ 2.2 µM)	2 µg/mL (≈ 1.1 µM)	0.008 µg/mL (≈ 0.0044 µM)	8 µg/mL (≈ 4.4 µM)	0.06 µg/mL (≈ 0.033 µM)	0.12 µg/mL (≈ 0.0661 µM)	0.03 µg/mL (≈ 0.0165 µM)	0.06 µg/mL (≈ 0.033 µM)	0.25 µg/mL (≈ 0.138 µM)	0.12 µg/mL (≈ 0.0661 µM)	0.06 µg/mL (≈ 0.033 µM)	2 µg/mL (≈ 1.1 µM)	0.25 µg/mL (≈ 0.138 µM)	2 µg/mL (≈ 1.1 µM)	0.5 µg/mL (≈ 0.275 µM)	1 µg/mL (≈ 0.55 µM)	MIC (Staphylococcus aureus [1]): 0.06 µg/mL (≈ 0.033 µM); Activity (Staphylococcus aureus [22]): Active; MIC [3]: 0.03 µg/mL (≈ 0.0165 µM); MIC (Streptococcus pyogenes [4]): 0.008 µg/mL (≈ 0.0044 µM); MIC (Enterococcus faecalis [5]): 0.06 µg/mL (≈ 0.033 µM); MIC (Enterococcus faecium [6]): 0.03 µg/mL (≈ 0.0165 µM); Activity (Staphylococcus aureus [23]): Active; MIC (Streptococcus pyogenes [7]): 0.008 µg/mL (≈ 0.0044 µM); MIC (Enterococcus faecalis [8]): 0.03 µg/mL (≈ 0.0165 µM); MIC [9]: 0.06 µg/mL (≈ 0.033 µM); MIC [13]: 0.06 µg/mL (≈ 0.033 µM); MIC (Staphylococcus aureus [16]): 0.06 µg/mL (≈ 0.033 µM); Log10 cfu (Streptococcus pyogenes [24]): >3; MIC (Enterococcus faecium [17]): 0.015 µg/mL (≈ 0.00826 µM); MIC (Streptococcus pyogenes [18]): 0.008 µg/mL (≈ 0.0044 µM); MIC (Staphylococcus aureus [19]): 1 µg/mL (≈ 0.55 µM); MIC (Staphylococcus aureus [20]): 0.06 µg/mL (≈ 0.033 µM); MIC (Staphylococcus aureus [21]): 0.06 µg/mL (≈ 0.033 µM); Log10 cfu (Streptococcus pyogenes [25]): 5
